Usually solubility stands for the concentration that dissolves in the medium under given conditions. The term AUC(0-inf) denotes the area under the concentration-time curve extrapolated to infinity. For orientation: Tmax means the time at which the peak concentration occurs. The term EC50 denotes the concentration needed to bring the measured effect to its halfway point.

These results are taken from ChEMBL document CHEMBL4020830, “Design, Synthesis, and Evaluation of a Novel Series of Indole Sulfonamide Peroxisome Proliferator Activated Receptor (PPAR) α/γ/δ Triple Activators: Discovery of Lanifibranor, a New Antifibrotic Clinical Candidate” (J Med Chem, 2018).

Data set [1] is described as follows: Aqueous solubility in fasted state simulated intestinal fluid. The data set is classed as physicochemical.
Data set [2] deals with T1, Peroxisome proliferator-activated receptor delta (Mus musculus) (UniProt P35396).
T1 sequence (whole entry): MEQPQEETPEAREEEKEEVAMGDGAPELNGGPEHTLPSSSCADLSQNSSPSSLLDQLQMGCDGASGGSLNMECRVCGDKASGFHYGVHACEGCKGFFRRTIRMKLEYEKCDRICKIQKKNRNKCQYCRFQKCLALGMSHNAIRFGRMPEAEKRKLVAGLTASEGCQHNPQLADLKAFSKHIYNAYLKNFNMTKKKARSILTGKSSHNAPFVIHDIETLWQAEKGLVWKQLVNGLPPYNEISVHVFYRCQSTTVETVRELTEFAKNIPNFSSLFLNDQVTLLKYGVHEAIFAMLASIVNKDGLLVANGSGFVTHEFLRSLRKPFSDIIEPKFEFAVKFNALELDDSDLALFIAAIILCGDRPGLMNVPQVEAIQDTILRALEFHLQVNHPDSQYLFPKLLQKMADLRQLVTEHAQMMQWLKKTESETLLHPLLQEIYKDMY
Put plainly: Transactivation of PPARdelta in mouse C2C12 cells assessed increase in [14C]oleate beta-oxidation at 30 uM preincubated for 48 hrs followed by [14C]oleate addition during last 2 hrs of incubation period relative to control. Type of data set: cell-based. In outline: (§1)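 Fatty acid beta-oxidation was used as the functional read-out. PPARα activity was tested in human hepatoma HuH7 cells and PPARδ activity in mouse myoblast C2C12 cells, at 1, 3, 10 and 30 µM. Values are % beta-oxidation, mean of at least 2 independent experiments run in triplicate, with single-experiment values flagged.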

For data set [3], the target named is T1, Peroxisome proliferator-activated receptor delta (Mus musculus). Put plainly: Transactivation of PPARdelta in mouse C2C12 cells assessed increase in [14C]oleate beta-oxidation at 10 uM preincubated for 48 hrs followed by [14C]oleate addition during last 2 hrs of incubation period relative to control. Type of data set: cell-based. In outline:
as §1

In data set [4] the target is T2, Peroxisome proliferator-activated receptor alpha (Homo sapiens) (UniProt Q07869).
T2 sequence (whole entry): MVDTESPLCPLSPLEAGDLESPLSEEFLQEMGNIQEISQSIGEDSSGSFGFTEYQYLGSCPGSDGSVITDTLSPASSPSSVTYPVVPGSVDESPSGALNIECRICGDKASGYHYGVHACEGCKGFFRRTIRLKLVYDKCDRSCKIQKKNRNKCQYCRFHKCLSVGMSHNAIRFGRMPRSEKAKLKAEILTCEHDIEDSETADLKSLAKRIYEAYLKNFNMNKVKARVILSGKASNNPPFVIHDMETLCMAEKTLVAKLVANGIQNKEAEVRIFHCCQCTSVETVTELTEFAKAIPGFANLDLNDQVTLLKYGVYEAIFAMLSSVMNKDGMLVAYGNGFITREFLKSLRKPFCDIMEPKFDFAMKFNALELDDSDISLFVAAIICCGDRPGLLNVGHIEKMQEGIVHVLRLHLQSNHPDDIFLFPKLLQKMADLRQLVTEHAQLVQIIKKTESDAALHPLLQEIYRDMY
Put plainly: Transactivation of human GAL4-fused PPARalpha LBD expressed in African green monkey COS7 cells co-expressing 5Gal4 pGL3 TK Luc after overnight incubation by luciferase reporter gene assay relative to fenofibric acid. The data set is classed as cell-based. In outline:
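Cell-based Gal-4 transactivation assay in COS-7 cells transfected with PPARα, PPARδ or PPARγ ligand-binding domain. EC50 and Emax were derived, with Emax as maximum activation in percent of control. EC50s are means of at least two independent experiments performed in triplicate.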

Data set [5] relates to Mus musculus. As to the kind of experiment: Hypolipidemic activity in C57BL/Ks mouse model of diabetic dyslipidemia assessed as decrease in plasma triglyceride level at 30 mg/kg, po qd administered via gavage for 10 days measured 4 hrs post last dose. The data set is classed as functional, organism-based. The method in brief:
(§2)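 Homozygous male C57BL/Ks-db (db/db) mice were gavaged once daily at 10 or 30 mg/kg, for 5 or 10 days. Retro-orbital blood was drawn before treatment and 4 h after the last gavage. Glucose and triglycerides were measured in serum. Results are expressed as % variation on the final day versus the control group. Analysis was one-way ANOVA with Dunnett's test.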

Data set [6] has as its target T1, Peroxisome proliferator-activated receptor delta (Mus musculus). Put plainly: Transactivation of PPARdelta in mouse C2C12 cells assessed increase in [14C]oleate beta-oxidation at 1 uM preincubated for 48 hrs followed by [14C]oleate addition during last 2 hrs of incubation period relative to control. Type of data set: cell-based. In outline:
as §1

Data set [7] in a line: AUC (infinity) in C57Bl6 mouse at 10 mg/kg, po administered as single oral dose. Type of data set: ADME, organism-based. As to conditions: in vivo. The method in brief:
(§3)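 Single oral dose of 10 mg/kg in methyl cellulose vehicle given to C57Bl6 mice. Plasma was sampled over a 24 h period. […]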

Data set [8] concerns Mus musculus. As to the kind of experiment: Hypolipidemic activity in C57BL/Ks mouse model of diabetic dyslipidemia assessed as decrease in plasma triglyceride level at 10 mg/kg, po qd administered via gavage for 10 days measured 4 hrs post last dose. Type of data set: functional, organism-based. In outline: as §2
The nature of data set [9]: Tmax in C57Bl6 mouse at 10 mg/kg, po administered as single oral dose. As to conditions: in vivo. Type of data set: ADME, organism-based. In outline:
as §3

Data set [10] deals with T1, Peroxisome proliferator-activated receptor delta (Mus musculus). Put plainly: Transactivation of PPARdelta in mouse C2C12 cells assessed increase in [14C]oleate beta-oxidation at 3 uM preincubated for 48 hrs followed by [14C]oleate addition during last 2 hrs of incubation period relative to control. The data set is classed as cell-based. In outline:
as §1

The subject of another data set is Rattus norvegicus. As to the kind of experiment: Toxicity in Sprague-Dawley rat assessed as effect on heart weight at 100 to 1000 mg/kg for 6 weeks. Type of data set: organism-based. The following applies: in vivo, 1008 h. The method in brief:
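Sprague-Dawley rats were treated at 100 and 1000 mg/kg. Hematocrit and plasma volume were measured after 4 weeks and heart weight after 6 weeks. Analysis was one-way ANOVA with Dunnett's test versus control.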

In data set [11] the target is T3, Peroxisome proliferator-activated receptor gamma (Homo sapiens, UniProt P37231).
T3 sequence (P37231 whole entry): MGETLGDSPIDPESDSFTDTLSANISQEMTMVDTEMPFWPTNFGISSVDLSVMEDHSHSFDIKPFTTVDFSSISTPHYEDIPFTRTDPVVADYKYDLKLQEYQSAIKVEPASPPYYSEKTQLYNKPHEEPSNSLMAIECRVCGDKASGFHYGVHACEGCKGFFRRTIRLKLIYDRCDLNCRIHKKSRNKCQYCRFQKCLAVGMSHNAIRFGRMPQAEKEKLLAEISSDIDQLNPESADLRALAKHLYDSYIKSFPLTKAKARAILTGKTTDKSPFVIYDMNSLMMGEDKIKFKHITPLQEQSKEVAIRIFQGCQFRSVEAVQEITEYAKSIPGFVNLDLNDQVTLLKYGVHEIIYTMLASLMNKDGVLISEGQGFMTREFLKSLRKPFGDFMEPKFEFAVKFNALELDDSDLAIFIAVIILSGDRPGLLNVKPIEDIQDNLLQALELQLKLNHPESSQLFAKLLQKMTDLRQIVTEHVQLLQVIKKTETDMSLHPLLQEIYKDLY

Data set [12] deals with T3, Peroxisome proliferator-activated receptor gamma. This is another data set of the same source.

Converted amounts (≈) assume the structure as drawn. The source made the active and inactive calls. No cut-off for these calls is given here.

`O=C(O)CCc1cc2cc(Cl)ccc2n1S(=O)(=O)c1ccccc1` gave a solubility in data set [1] of 9 µM (≈ 3.27 µg/mL). Besides, the Activity in data set [2] is 27%; in [3], 12%; in data set [6], -6%. This compound displayed an Emax in [4] of 101%. In the data set on Mus musculus [5], the result was Active. Besides, the AUC(0-inf) in data set [7] was 37300 ng·h/mL. Also, in the data set on Mus musculus [8], the result was inactive. Also, the time of peak concentration (Tmax) in data set [9] came out at 1 h.

As to `O=C(O)CCCc1cc2cc(Cl)ccc2n1S(=O)(=O)c1ccc2ncsc2c1` [LANIFIBRANOR], the Activity is 37% in [10]; 55% in [2]; 67% in [3]; “Non-Toxic” with Rattus norvegicus; 12% in [6]. In data set [1], this compound yielded a solubility of 8.7 µM (≈ 3.78 µg/mL). This compound also registered an Emax in data set [4] of 106%. In data set [7], this compound had an AUC(0-inf) of 29400 ng·h/mL. Further, the values for the EC50 in data set [11] and in data set [12] were 4.11 µM and 1.92 µM, respectively. For the same compound, the Tmax in [9] was determined as 1 h.
